# Bioassay records deposited in PubChem BioAssay by several laboratories.
# H9c2 TAG inh: inhibitors of triacylglycerol accumulation. H9c2 cells, Nile Red lipid (TAG) fluorescence; cells loaded with 200 µM oleic acid. inhibition, % at 12.5 µM. 230,000 tested, 0.66% active. AID 651582;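 active = pattern-corrected inhibition of lipid staining of at least 50% with the nuclear-stain viability signal not falling by more than 50%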;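 also: 0% = DMSO wells and 100% = triacsin C control wells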
# Hep lipid drop: hepatic lipid droplet formation modulation | AML12 mouse hepatocytes, oleate lipid droplets, BODIPY imaging | 240,000 tested, 0.4% active | inhibition, % at 6.5 µM;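 active = lipid droplet intensity inhibited by at least 50%, with more than 500 cells counted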
#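 Material – mouse AML12 hepatocyte cell line, fixed after treatment · Compound dosing – one dose, 6.5 µM compound · Times – compound with oleate, overnight · Measured by – Image-based BODIPY and DAPI two-channel analysis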
# GRK2 inh: inhibitors of human GRK2 displacing RNA aptamer; bead flow cytometry, FAM-aptamer displacement from GRK2; inhibition of aptamer binding, % at 10 µM; P25098; 330,000 tested, 0.59% active; AID 488847;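 active = inhibition of aptamer binding above 40%, roughly 3 SD of noise, on plates passing a quality check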;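 also: median bead fluorescence of bound FAM aptamer so fluorescent compounds give negative values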
# Beta2AR agonist: agonists of human beta-2 adrenergic receptor inducing internalization; P07550; Am2.2-beta2AR cells, FAP receptor internalization, flow cytometry; response, % (test concentration not listed); 340,000 tested, 0.43% active; AID 504454;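 active = response above a set limit, near 3 SD of response in nonfluorescent compounds, cut at about 42% in these data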
# NTR1 agonist: agonists of human neurotensin receptor NTR1; NTR1-U2OS beta-arrestin-GFP spot imaging, agonist mode; 330,000 tested, 0.17% active; P30989; activation, % at 20 µM; AID 493036;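 active = activation at or above 40% of the spot to cytoplasm intensity ratio, with at least 20 cells analyzed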;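 also: 0% = DMSO without peptide and 100% = 100 nM NTR1 peptide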
# Arrestin-AP2 inh: human beta-arrestin and AP2 interaction inhibition; 340,000 tested, 0.31% active; FITC-arrestin peptide / GST-AP2 beads, flow cytometry; AP2 beta2 appendage carries R879A mutation; inhibition, % at 10 µM;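 active = inhibition above a set limit, near 3 SD of compounds lacking own fluorescence, cut at about 54% in these data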;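 also: plate controls were DMSO wells for no effect and 5 µM unlabelled arrestin peptide for full effect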
#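 System: GST-tagged AP2 beta2-adaptin appendage (R879A) on 4 µm glutathione beads / Reagent: FITC-arrestin peptide, 50 nM / Detection: HyperCyt-sampled flow cytometry, FL1 channel, ex 488/em 535 nm / Timing: 12 min plus 1 h, RT / Buffer or medium: PBS plus Tween 20 (0.05%) and BSA (0.1%)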
# Arr-AP2 CP1: human beta-arrestin and AP2 interaction inhibition, cherry pick. shares compounds with Arrestin-AP2 inh. GST-AP2 beads, FITC arrestin peptide binding, flow cytometry; GST-fused beta2-adaptin appendage, R879A mutant. inhibition, % at 10 µM. 1,300 tested, 2% active;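 active = inhibition above a set limit, roughly 3 SD of non-fluorescent compound noise, cut at about 38% in these data; inactive = inhibition at or below that limit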;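 also: loss of bead fluorescence from 50 nM FITC arrestin peptide bound to appendage; 0% = negative control wells and 100% = excess unlabelled arrestin peptide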
# Target sequence (P63010 whole entry, looked up, the tested form may be a part, one chain of several): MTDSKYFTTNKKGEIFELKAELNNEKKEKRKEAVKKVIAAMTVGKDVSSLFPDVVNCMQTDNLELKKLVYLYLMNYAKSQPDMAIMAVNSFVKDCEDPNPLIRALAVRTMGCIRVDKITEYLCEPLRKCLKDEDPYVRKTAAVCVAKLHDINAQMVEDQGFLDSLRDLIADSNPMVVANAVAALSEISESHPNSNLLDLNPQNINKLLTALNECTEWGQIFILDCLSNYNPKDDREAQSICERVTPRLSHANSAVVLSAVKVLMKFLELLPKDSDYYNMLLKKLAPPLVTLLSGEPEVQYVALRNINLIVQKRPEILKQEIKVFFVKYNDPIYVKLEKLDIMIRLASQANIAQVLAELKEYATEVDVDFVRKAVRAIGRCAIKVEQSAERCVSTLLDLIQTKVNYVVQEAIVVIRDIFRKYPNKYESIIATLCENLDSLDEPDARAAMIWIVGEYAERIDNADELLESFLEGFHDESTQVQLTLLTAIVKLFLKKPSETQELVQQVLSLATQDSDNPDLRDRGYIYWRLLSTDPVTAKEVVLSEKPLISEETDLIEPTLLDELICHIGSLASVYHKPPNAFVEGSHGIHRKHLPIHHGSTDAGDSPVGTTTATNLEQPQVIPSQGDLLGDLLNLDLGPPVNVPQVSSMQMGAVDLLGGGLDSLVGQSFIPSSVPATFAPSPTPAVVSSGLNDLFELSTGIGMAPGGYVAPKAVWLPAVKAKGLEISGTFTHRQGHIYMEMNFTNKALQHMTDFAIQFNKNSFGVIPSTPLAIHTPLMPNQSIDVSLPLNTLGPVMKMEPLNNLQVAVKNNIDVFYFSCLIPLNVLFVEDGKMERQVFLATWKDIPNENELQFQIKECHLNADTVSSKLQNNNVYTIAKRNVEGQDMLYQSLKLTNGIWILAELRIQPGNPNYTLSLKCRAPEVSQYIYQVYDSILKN
# GST GSH counter: counter-screen for beta-arrestin AP2 inhibitors: GST-GSH bead binding | inhibition, % at 10 µM | AID 588338 | GST-fluorescein binding to GSH beads, fluorescence | shares compounds with Arrestin-AP2 inh | 1,300 tested, 2% active;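 active = inhibition above 50%, about 3 SD of the inhibition seen with non-fluorescent compounds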;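 also: fluorescein maleimide labelled GST captured on 4 micron glutathione beads; higher means more loss of bead fluorescence from quenching or blocked binding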
# An asterisk follows results filed as active; . = no result given. An excerpt weighted towards active compounds, which were near 2% of everything screened.
SMILES,H9c2 TAG inh,Hep lipid drop,GRK2 inh,Beta2AR agonist,NTR1 agonist,Arrestin-AP2 inh,Arr-AP2 CP1,GST GSH counter
Cn1nnnc1NCc1ccc(Cl)cc1,1,2,2,7,1,57*,-1,-10
CCN(CC)CCN(C(=O)c1cc2c(ccc3ccccc32)oc1=O)c1nc2cc3c(cc2s1)OCCO3,10,16,0,-11,4,19,.,.
O=[N+]([O-])c1ccccc1N/N=C\c1ccccc1F,11,49,1,-3,3,-10,.,.
COc1cccc(CNC(=O)c2cc(S(=O)(=O)N3CCOCC3)ccc2N2CCCC2)c1,-2,.,0,4,2,-11,21,7
Cc1noc(C)c1CSc1ccccc1C(=O)N(C)CC(=O)Nc1cccc(F)c1,-3,.,0,-1,0,1,.,.
CCCn1c(=O)c(C(=O)NCCc2ccc(OC)cc2)c(O)c2ccccc21,.,-8,0,-4,4,55*,0,-10
CN(c1ccccc1)S(=O)(=O)c1ccc(NC(=O)c2ccccc2)cc1,.,-8,0,3,2,14,.,.
CC(C)c1ccc(C(=O)OCC(=O)c2c(N)n(C)c(=O)n(C)c2=O)cc1,1,.,1,25,16,20,18,3
CC(=O)c1ccc(N2CCN(C(=O)c3ccc(S(=O)(=O)NCc4ccco4)cc3)CC2)cc1,1,.,0,-4,6,-9,3,-5
Oc1ccc(/C=N/Nc2nc(N3CCCC3)nc(N3CCCC3)n2)cc1O,11,15,0,-15,0,58*,-2,4
CCOc1ccc(-c2nc(CSCC(=O)NCc3ccco3)c(C)o2)cc1,4,-2,0,-8,1,98*,5,-7
COc1ccc2nc(-c3ccccc3)cc(C(=O)OCC(=O)N3CC(C)OC(C)C3)c2c1 (configuration not stated),15,.,2,5,5,54*,3,-2
Cc1c(C(=O)NC(C)c2ccccn2)oc2c(Cl)cccc12 (configuration not stated),-65,.,.,-7,0,74*,-11,-10
CCOC(=O)C1=C(COC(=O)CCC(=O)c2ccc(C)cc2)NC(=O)NC1C (configuration not stated),-6,.,2,1,2,-1,-4,-13
CSc1ccc(C(=O)C2CCCN(C(=O)c3nn(C)c(=O)c4ccccc34)C2)cc1 (configuration not stated),-10,-33,4,-10,1,58*,5,-4
CCCS(=O)(=O)c1nc(S(=O)(=O)c2ccc(C)cc2)c(N2CCC(C(N)=O)CC2)s1,.,-18,1,4,1,61*,-4,-6
COC(=O)c1ccc(CNC(=O)C2CCC(=O)N(CCc3ccccc3)C2)cc1 (configuration not stated),1,18,3,8,0,2,-9,1
Cc1ccc(C)c(NC(=O)c2cc3ccccn3n2)c1,-3,7,1,7,2,22,.,.
O=C(NCCN1CCCCC1)c1cc(COc2c(F)cccc2F)on1,.,-9,0,4,-1,7,.,.
CCCC1(c2ccccc2)NC(=O)N(CC(=O)Nc2ccc3c(c2)OCCO3)C1=O (configuration not stated),11,.,0,-6,-1,65*,20,1
COc1cccc(/C=N/NC(=O)CSc2nnc(C)n2-c2ccccc2)c1O,-3,.,1,4,0,6,.,.
Cc1no[n+]([O-])c1COc1cccc(/C=C2\N=C(c3ccccc3)OC2=O)c1,.,3,4,1,1,68*,4,-7
CC(C)CSc1nc2ccccc2n1CC(=O)O,0,-7,0,-4,1,55*,-2,3
CC1(C)CC2(CCO1)N1CC3(C)CN2CC(C)(C1)C3=O (configuration not stated),-3,.,0,0,-2,84*,-1,-3
O=C(CCNC(=O)c1ccc(Cl)cc1)NCCC1=CCCCC1,-4,.,2,-5,0,64*,-10,-4
SMILES,H9c2 TAG inh,Hep lipid drop,GRK2 inh,Beta2AR agonist,NTR1 agonist,Arrestin-AP2 inh,Arr-AP2 CP1,GST GSH counter
COCC(C)n1c(SCC(=O)NC(=O)Nc2ccc3c(c2)OCCO3)nc2ccccc2c1=O (configuration not stated),.,31,0,-2,0,56*,8,-11
CCOC(=O)C1=C(COC(=O)Cc2ccccc2F)NC(=O)NC1C (configuration not stated),-12,.,0,3,1,16,-5,-10
O=C(COc1ccccc1Cl)Nc1cnn(Cc2ccccc2)c1,-6,-16,0,0,-1,7,.,.
CCOc1ccc(/C=C/C(=O)N(C)CC(=O)Nc2cccc(F)c2)cc1OCC,18,.,1,-3,0,5,.,.
CN(Cc1ccccc1)C(=O)CCCn1c(=O)c2cccn2c2cccnc21,.,-23,0,-17,2,7,.,.
CN1CCN(S(=O)(=O)c2cc([N+](=O)[O-])ccc2N/N=C/c2ccc(Cl)cc2)CC1,.,-29,1,-3,2,98*,2,-3
CN(C)S(=O)(=O)c1cc(NC(=O)COC(=O)C2CSC3(C)CCC(=O)N23)ccc1Cl (configuration not stated),.,0,4,0,0,8,-5,-10
COC(=O)c1c(C)[nH]c(C(=O)CN(C)CC(=O)Nc2cccc(F)c2)c1C,-13,.,0,7,1,-5,.,.
Cc1cc(N/N=C/c2cccc(Br)c2)nc2ccccc12,.,-40,2,9,23,57*,5,0
O=C(NCc1ccco1)C1CC(=O)N(c2ccc(Cl)cc2)C1 (configuration not stated),0,3,0,0,0,58*,11,-5
COc1ccc(-c2nc(CN3CCN(C(=O)c4ccco4)CC3)c(C)o2)c(OC)c1C,-9,-15,0,-12,-1,54*,-8,-2
COCCNc1ncnc2c1ncn2[C@H]1CN(Cc2ccncc2)C[C@@H](CO)O1,-1,.,.,.,.,.,.,.
O=C(COC(=O)CSc1ccc(Br)cc1)NCc1ccco1,2,.,0,-4,0,-14,.,.
COc1ccc(OC)c(C2c3[nH]c4ccccc4c3C[C@H]3C(=O)N(C4CC4)CC(=O)N23)c1 (some centres not stated),.,-1,4,-3,0,0,.,.
Cc1ccccc1CNC(=O)C1CCC(=O)N(Cc2cccc(F)c2)C1 (configuration not stated),.,6,0,0,1,4,-1,-2
Cc1csc(NC(=O)CN2C(=O)COc3ccc(Cl)cc32)n1,-1,.,1,1,1,-2,.,.
